The list is not random: actives were taken first. Their share in the collection is about 0.77%.
mIAP activ – increases mouse intestinal alkaline phosphatase activity | actives 0.24% (n = 330,000) | activation factor at 10 µM | muIAP, CDP-Star luminescence, 30 min; active compounds read high; 1 = vehicle-only enzyme signal, 0 = enzyme-free wells;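 active = activation factor of at least 2 at 20 µM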
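System: Mouse IAP enzyme | Also added: CDP-Star substrate | Dosing: Compounds dispensed in DMSO | Schedule: 30 min enzyme-substrate-compound incubation at room temperature | Technique: Chemiluminescence readout | Control set: DMSO-only wells and no-enzyme negative control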
mIAP inh – blocks mouse intestinal alkaline phosphatase | purified mouse IAP, CDP-Star luminescence, 30 min | inhibition, % at 10 µM | actives 0.2% (n = 330,000) | AID 2806;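 active = inhibition of at least 40% at 10 µM in the primary screen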
hIAP act – increases human intestinal alkaline phosphatase activity | P09923 | purified human IAP, CDP-Star luminescence, 30 min; active compounds read high; 1 = vehicle-only enzyme, 0 = enzyme-free background | activation factor at 10 µM | actives 0.16% (n = 330,000) | AID 2524;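 active = activation factor of the enzyme at least 2-fold when tested at 20 µM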
Target sequence (P09923 whole entry, looked up): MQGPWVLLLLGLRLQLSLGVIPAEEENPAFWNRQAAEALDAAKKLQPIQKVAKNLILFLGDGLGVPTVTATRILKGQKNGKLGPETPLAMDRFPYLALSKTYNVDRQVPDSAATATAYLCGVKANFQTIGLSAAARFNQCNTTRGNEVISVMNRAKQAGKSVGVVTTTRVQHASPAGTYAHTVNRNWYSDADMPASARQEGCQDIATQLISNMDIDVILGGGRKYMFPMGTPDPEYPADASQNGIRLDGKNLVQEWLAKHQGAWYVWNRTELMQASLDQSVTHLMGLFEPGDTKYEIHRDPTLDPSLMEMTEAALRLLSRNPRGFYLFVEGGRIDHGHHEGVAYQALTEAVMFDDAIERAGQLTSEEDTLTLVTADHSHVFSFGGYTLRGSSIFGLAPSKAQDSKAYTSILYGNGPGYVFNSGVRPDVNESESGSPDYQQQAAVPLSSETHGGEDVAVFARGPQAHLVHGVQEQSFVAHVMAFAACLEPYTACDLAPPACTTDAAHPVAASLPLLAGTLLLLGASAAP
bIAP inhibitor – blocks bovine intestinal alkaline phosphatase activity; purified bovine IAP, CDP-star luminescence, 30 min; inhibition, % at 20 µM; 190,000 tested, under 10 active; AID 1019;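 active = over 50% inhibition of intestinal alkaline phosphatase at 20 µM in the single-dose screen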
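Assay system – bovine IAP enzyme · Quantity – bovine IAP at 1/65,000,000 final dilution · Detection – CDP-star luminescence signal · Times – 30 min reaction at room temperature · Also added – CDP-star substrate at 30 µM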
bIAP act – intestinal alkaline phosphatase (bovine) activation | purified bovine IAP, CDP-star luminescence, 30 min; active compounds read high; fold of DMSO-control signal, blank-subtracted | activation factor at 20 µM | actives 0.17% (n = 200,000);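 active = activation factor of 2 or more at 20 µM, a signal rise over negative controls twice the positive control's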
hIAP block – blocks human intestinal alkaline phosphatase. P09923. purified IAP, CDP-Star luminescence, 30 min. inhibition, % at 10 µM. actives 0.12% (n = 330,000). AID 2544;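 active = inhibition reaching a set limit with compound at 10 µM in the primary screen, cut at about 35% in these data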
mIAP inh confirm – mouse IAP inhibition confirmation; shares compounds with mIAP inh; purified mouse IAP, CDP-Star luminescence, 30 min; actives 4.7% (n = 11,000); inhibition, % at 10 µM;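 active = inhibition of at least 40% at 10 µM in either of the two replicates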
Of the large screens only hits and unclear results are named; the others gave an inactive call (follow-up assays come after a bar, where shown).

COc1cc(C[C@@H](C)[C@@H](C)Cc2ccc(O)c(OC)c2)ccc1O	none (no result: bIAP inhibitor, bIAP act)
Cc1cc(/C=N/n2cnnc2)c(C)n1-c1ccc(Cl)cc1	none
COc1ccc(CCNC(=O)Cn2nnc(C(=O)Nc3cccc(C)c3C)c2N)cc1OC	none (no result: bIAP inhibitor, bIAP act)
S=C(NCCc1ccccc1)NC1CCCCCC1	none
OCC1CCCN(C(=S)Nc2ccc(Nc3ccccc3)cc2)C1 (centres undefined)	none
COc1cccc2[nH]c(=O)c(-c3ccccc3)cc12	none (no result: bIAP inhibitor, bIAP act)
O=C(C1CCN(S(=O)(=O)c2ccc(Cl)c(C(F)(F)F)c2)CC1)N1CCC1	none (no result: bIAP inhibitor, bIAP act)
C(=Nc1cccc2c(N=Cc3ccco3)cccc12)c1ccco1	mIAP inh 48 | mIAP inh confirm 41
Cc1ccc(OCCC(=O)N2CCN(c3ccc(O)cc3)CC2)cc1	none (no result: bIAP inhibitor, bIAP act)
Cc1cc(C)cc(NC(=O)Nc2ccccc2N2CCCCC2)c1	mIAP activ 3.27 (no result: bIAP inhibitor, bIAP act) | mIAP inh confirm inactive
CC1(C(=O)NNC(=O)c2ccc(=O)oc2)CC1Br (centres undefined)	mIAP inh 76.6 (no result: bIAP inhibitor, bIAP act) | mIAP inh confirm 70.7
CCCCCCCCNC1=CC(=O)CC(C)(C)C1	none (no result: bIAP inhibitor, bIAP act)
O=C(CNS(=O)(=O)c1ccc([N+](=O)[O-])cc1)N/N=C/c1ccc(O)cc1O	mIAP inh 40.3 (no result: bIAP inhibitor, bIAP act) | mIAP inh confirm 42.3
O=C(Nc1cnn(Cc2ccccc2)c1)NC12CC3CC(CC(C3)C1)C2	mIAP activ 2.12 | mIAP inh confirm inactive
COc1ccc(S(=O)(=O)N2CCCCCC2)cc1NS(=O)(=O)c1cc(C(=O)O)cc(C)c1C	none (no result: bIAP inhibitor, bIAP act)
CN1C(=O)C(=O)/C(=C(/O)c2ccccc2)C1c1ccc(Br)cc1 (centres undefined)	none (no result: bIAP inhibitor, bIAP act)
c1coc(-c2nc(-c3ccco3)c(-c3ccco3)nc2-c2ccco2)c1	mIAP inh 71 | mIAP inh confirm 84
O=c1c(O)cccc2cc(O)c(O)c(O)c12	mIAP inh 60.8 (no result: bIAP inhibitor, bIAP act) | mIAP inh confirm 74.4
CN(c1cccc(NC(=O)Nc2cccc(Cl)c2)c1)S(C)(=O)=O	mIAP activ 3.7 | mIAP inh confirm inactive
CC(=O)N1CCN(C(=O)CCC(=O)O)CC1	none (no result: bIAP inhibitor, bIAP act)
COCCNC(=O)C(c1cccc(OC)c1)N(Cc1cccs1)C(=O)Cn1nnc2ccccc21 (centres undefined)	none
CC(C)c1nnc(SCC(=O)N2CCOCC2)n1C	none
O=c1oc(/C=C/c2ccco2)nc2sc3c(c12)CCC3	mIAP inh 63 | mIAP inh confirm 62
C=CCn1c(SCC(=O)c2ccc(O)c(O)c2)nnc1-c1cccc(OC)c1	mIAP inh 40.8 (no result: bIAP inhibitor, bIAP act) | mIAP inh confirm 45.5
O=c1[nH]n2c(=O)c3c([nH]c2c1N=Nc1cccc(Cl)c1)CCC3	none (no result: mIAP activ, mIAP inh, hIAP act, hIAP block)
O=C(O)COc1ccc(/C=C/c2nc(-c3ccccc3O)n[nH]2)cc1	mIAP inh 51.5 (no result: bIAP inhibitor, bIAP act) | mIAP inh confirm 62.2
O=[N+]([O-])c1ccc(Cl)c2c1C1C=CCC1C(c1ccccn1)N2 (centres undefined)	none
O=C1NN(c2cccc(Br)c2)C(=O)/C1=C/c1ccc(-c2cc([N+](=O)[O-])ccc2O)o1	mIAP inh 45 (no result: bIAP inhibitor, bIAP act) | mIAP inh confirm 47
O=C(O)C1Nc2c(O)cc(Cl)c([N+](=O)[O-])c2C2C=CCC12 (centres undefined)	mIAP inh 75 | mIAP inh confirm 79
CN(C)c1ccc(CN(Cc2ccco2)C(=O)c2ccco2)cc1	none (no result: bIAP inhibitor, bIAP act)
CCc1ccc(NC(=O)CN(C)S(=O)(=O)c2ccc3[nH]c(=O)oc3c2)cc1	mIAP inh 50 (no result: bIAP inhibitor, bIAP act) | mIAP inh confirm 61
O=c1[nH]c2ccc(S(=O)(=O)N3CCCCC3)cc2o1	mIAP inh 80 | mIAP inh confirm 74
O=C(Nc1cccc(S(=O)(=O)N2CCCCC2)c1)Nc1ccc(Cl)cc1Cl	mIAP activ 5.4 | mIAP inh confirm inactive
CC(=O)NN1C(=O)/C(=C\c2ccc(Br)o2)SC1=S	mIAP inh 60 | mIAP inh confirm 74
COCCN1C(=O)/C(=C/c2ccc(N3CCCC3)cc2C)SC1=S	none

Screening data from PubChem BioAssay.
